Data reported in PubChem BioAssay.
Records with an inconclusive call do not appear. Calls of active or inactive are those of the source.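 Rule for the calls, unless noted: active = inhibition over a set limit, the all-compound mean plus 3 SD, in both replicate runs; inconclusive = over that limit in just one replicate run; inactive = at or under that limit in both runs.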

Key:
[1] = OD615 S. cerevisiae growth inhibition, permissive medium, pilot counter-assay, permissive growth control for S. cerevisiae lifespan shortening project (AID 705;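 active = growth inhibition above 25% in both replicates, a cutoff set 3 SD above the mean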); conditions: OD615, 24 h, at 10 µM, stronger effect = higher value
Summary of the method: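 Material: engineered DeaD yeast; compound dosing: one dose 10 µM, DMSO 0.25% final; measure: yeast growth inhibition indicated by reduced 24 h OD615; detection: OD615 turbidity read; incubation: cells pre-grown 4 h, then 24 h compound exposure, 30 °C humidified; medium: permissive synthetic complete medium with raffinose and galactose carbon sources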

[2] = Restrictive medium S. cerevisiae growth inhibition, OD615, pilot screen of yeast lifespan reduction project, restrictive growth control (AID 706;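 active = growth inhibition above a set limit, 3 SD over mean compound inhibition, in both replicates, cut at about 43% in these data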;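 note: modified DeaD lifespan yeast strain shifted to restrictive glucose medium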); conditions: OD615, 48 h, at 10 µM, stronger effect = higher value
Summary of the method: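 material = engineered S. cerevisiae DeaD strain | medium = glucose-based CSMM-D restrictive medium | times = 4 h pre-incubation, 48 h exposure at 30 °C | technique = OD615 absorbance reading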

[3] = viability gain of MRP-1-high H69AR cells under doxorubicin, pilot screen, MRP-1 activator project, CellTiter-Glo, duplicate (AID 807;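 active = viability increase at or above a cutoff of the median across tested compounds plus 3 SD, cut at about 8.5% in these data, passing the limit was not always enough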;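 note: compound pretreatment 18-22 h then 72 h combined with doxorubicin; 0% = doxorubicin alone and 100% = vehicle without doxorubicin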); conditions: H69AR viability with doxorubicin, CellTiter-Glo luminescence; at 10 µM; stronger effect = higher value
[4] = growth suppression of beta-catenin knockout HCT116, pilot screen, human colon tumor cells (AID 823;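 active = cell viability at or below a set limit in both duplicate runs, the limit being the all-compound median minus 4 SD, cut at about 23% in these data, passing the limit was not always enough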;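 note: 0% = wells killed by 20 µM Hyamine and 100% = untreated DMSO cell wells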); conditions: CellTiter-Glo, 60 h, at 10 µM, stronger effect = lower value
[5] = growth suppression of PTEN-deleted HCT116, pilot screen, cell-based, HCT116 clonal line, CellTiter-Glo (AID 824;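 active = viability at or below 27.92% in each of two runs, the all-compound median minus 4 SD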;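 note: 0% = 20 µM Hyamine control and 100% = vehicle cell control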); conditions: 60 h, at 10 µM, stronger effect = lower value
[6] = inhibitors of the yeast RAM network, pilot screen, dse1pr::URA3 reporter, 5-FOA selection (AID 869);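 note: 0% = DMSO wells with no growth and 100% = 10 µM 1-NA-PP1 with full growth; RAM network block rescues cells from 5-FOA so hits raise OD615 growth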; conditions: S. cerevisiae dse1pr::URA3 5-FOA growth, OD615, 2 d; at 10 µM; stronger effect = higher value; strain carries analog-sensitive mutant Cbk1 kinase
[7] = RAM signaling pathway blockade in yeast – S. cerevisiae, Pdr1DBD-CYC8 efflux-inhibited sensitized strain, primary screen (AID 1298;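 active = RAM network inhibition above 8.4% in each of two replicates, 3 SD over the compound average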;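 note: 0% = DMSO untreated cells without growth and 100% = 10 µM 1-NA-PP1 full growth; higher means more yeast growth rescued from 5-FOA killing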); conditions: S. cerevisiae cbk1-as DSE1-URA3 strain, 5-FOA growth OD615, 2 d; at 50 µM; stronger effect = higher value

CCCNc1nc2c(c(=O)[nH]c(=O)n2C)n1Cc1cccc(Br)c1
inactive: growth inhibition [1] -4.76% | growth inhibition [2] -9.2% | viability increase [3] -2.4% | viability [4] 97.8% | viability [5] 92.6% | inhibition [6] 3.46% | RAM network inhibition [7] 7.91%

Cc1c(C(=O)OCC2CCCO2)[nH]c2c1C(=O)CC(c1ccc(N(C)C)cc1)C2 (stereo not given)
inactive: growth inhibition [1] -4.14% | growth inhibition [2] 3.2% | viability increase [3] -0.25% | viability [4] 67.7% | viability [5] 71.5% | inhibition [6] 1.09% | RAM network inhibition [7] 6.62%

O=C1CSC(=S)N1Cc1cccnc1
inactive: growth inhibition [1] -15.3% | growth inhibition [2] 16.2% | viability increase [3] -8.48% | inhibition [6] 0.82% | RAM network inhibition [7] -0.15%
active: viability [4] 8.06% | viability [5] 9.45%

N=c1c2c(n(Cc3ccc(F)cc3)c3c1CCC3)CCC2
inactive: growth inhibition [1] -12.2% | growth inhibition [2] -14.7% | viability increase [3] -0.55% | viability [4] 34.5% | viability [5] 38.9% | inhibition [6] 0.8% | RAM network inhibition [7] 0.77%

COc1ccc(N2C(=O)CCC(C(=O)N3CCC(C(N)=O)CC3)C2c2ccc(F)cc2)cc1 (stereo not given)
inactive: growth inhibition [1] -5.89% | growth inhibition [2] -16.2% | viability increase [3] -0.33% | viability [4] 99.6% | viability [5] 102% | inhibition [6] 1.6% | RAM network inhibition [7] 3.66%

Cc1nn(C)c(C)c1S(=O)(=O)N(CC(=O)Nc1ccccn1)c1ccc(C(C)C)cc1
inactive: growth inhibition [1] -2.97% | growth inhibition [2] -15.5% | viability increase [3] -1.21% | viability [4] 80.1% | viability [5] 82.2% | inhibition [6] 2% | RAM network inhibition [7] -0.48%

CC(C)CC(/C(O)=C(\C#N)c1nc2ccccc2[nH]1)N1C(=O)c2ccccc2C1=O (stereo not given)
inactive: growth inhibition [1] -13.3% | growth inhibition [2] -18.9% | viability increase [3] -2.01% | viability [4] 82% | viability [5] 73.3% | inhibition [6] 3.05% | RAM network inhibition [7] 4.23%

CCc1cc(=O)oc2cc(C)cc(O)c12
inactive: growth inhibition [1] -16.6% | growth inhibition [2] -7.76% | viability increase [3] -1.72% | viability [4] 95.3% | viability [5] 99.8% | inhibition [6] 0.2% | RAM network inhibition [7] 1.99%

Nc1c(C(=O)NCc2cccnc2)sc(=S)n1-c1ccccc1
inactive: growth inhibition [1] 11.3% | growth inhibition [2] 25.7% | viability increase [3] -1.61% | viability [4] 90.3% | viability [5] 83.6% | inhibition [6] 2.5% | RAM network inhibition [7] 2.58%

ON1C(c2ccc(Cl)cc2Cl)N(O)[C@H]2CCCC[C@H]21 (stereo not given in full)
inactive: growth inhibition [1] -6.31% | growth inhibition [2] -5.43% | viability increase [3] -1.27% | viability [4] 101% | viability [5] 100% | inhibition [6] 1.35% | RAM network inhibition [7] 4.97%

CC(=O)NC(C)c1nc2ccccc2n1Cc1ccccc1F (stereo not given)
inactive: growth inhibition [1] -5.38% | growth inhibition [2] -3.36% | viability increase [3] 0.25% | viability [4] 102% | viability [5] 93.8% | inhibition [6] 3.67% | RAM network inhibition [7] 5.71%

Cc1ccc2c(CC(=O)O)coc2c1C
inactive: growth inhibition [1] 3.31% | growth inhibition [2] 33.3% | viability increase [3] -2.01% | viability [4] 88% | viability [5] 89.5% | inhibition [6] -0.555% | RAM network inhibition [7] -1.19%

CCOC(=O)CCc1c(C)c2c(C)nn(-c3ccccc3)c2[nH]c1=O
inactive: growth inhibition [1] -2.26% | growth inhibition [2] -0.33% | viability increase [3] -1.19% | viability [4] 99% | viability [5] 95.9% | inhibition [6] 1.65% | RAM network inhibition [7] 1.84%

CCc1ccc(NC(=O)CSc2nnc(Cc3cccn3C)n2-c2ccc(F)cc2)cc1
inactive: growth inhibition [1] 4.25% | growth inhibition [2] 12.9% | viability increase [3] -5.81% | viability [4] 77.2% | viability [5] 68.9% | inhibition [6] 0.05% | RAM network inhibition [7] 7.15%

Cn1c(C(=O)N2CCCC2)cc2c(=O)n(C)c3ccccc3c21
inactive: growth inhibition [1] -2.97% | growth inhibition [2] 3.21% | viability increase [3] -3.32% | viability [4] 102% | viability [5] 95.5% | inhibition [6] 2.04% | RAM network inhibition [7] -0.2%
